Target: Cell division control protein 42 homolog (Homo sapiens) (UniProt P60953)
Assay: compound effect on Cdc42 GTP saturation binding, late-stage follow-up, mechanism study for Ras-family GTPase inhibitor project, biochemical, nucleotide-depleted protein, Mg buffer, varying GTP (AID 2372)
Conditions: GST-Cdc42 beads, BODIPY-GTP binding, flow cytometry
In short: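 Material: nucleotide-free GST-Cdc42 on glutathione beads; quantity: 4 µM GST-Cdc42 used for overnight bead loading at 4 °C; buffer or medium: 1 mM MgCl2 buffer, EDTA-depleted beads; timing: EDTA depletion 20 min at 30 °C, compound pre-incubation 2 min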

Chain of Cell division control protein 42 homolog (Homo sapiens) (P60953 whole entry, looked up): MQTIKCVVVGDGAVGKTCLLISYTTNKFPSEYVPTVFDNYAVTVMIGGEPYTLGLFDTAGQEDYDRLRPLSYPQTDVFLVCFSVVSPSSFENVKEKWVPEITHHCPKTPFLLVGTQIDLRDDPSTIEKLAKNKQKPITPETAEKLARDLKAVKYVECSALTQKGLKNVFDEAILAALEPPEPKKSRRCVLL

Compound: COc1ccc(C2CC(c3ccccc3)=NN2c2ccc(S(N)(=O)=O)cc2)cc1 (configuration not stated)
- Bmax with compound (at 10 µM, stronger effect = lower value): 1540
- Kd of GTP with compound (measured here: GTP affinity with 10 uM compound): 7.16 nM
